# Screens as filed in PubChem.
# This is a sample that favours compounds with a hit; in the whole collection about 1.9% have one here.
# TDP2 inh = human TDP2 enzyme inhibitors, primary screen, biochemical, epi absorbance, recombinant enzyme. T5PNP hydrolysis, p-nitrophenol absorbance 415 nm. inhibition, % at 12.8 µM. Tyrosyl-DNA phosphodiesterase 2 (Homo sapiens), O95551. actives 0.34% (n = 370,000);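 active means inhibition above the mean of all tested compounds plus 3 SD, set per campaign, cut at about 25% in these data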;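 further: 0% = DMSO with enzyme and 100% = buffer with substrate but no TDP2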
#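 Assay system: Recombinant human TDP2 | Quantity: 120 nM TDP2 per well | Incubation: 2 h at 37 °C | Signal: Epi absorbance | Evaluation: Percent inhibition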
# UHRF1 binding = UHRF1 methylated DNA binding inhibitors, primary screen, counter-screen for MBD2 inhibitor project, biochemical, TR-FRET, human UHRF1, single concentration. UHRF1 binding to methylated oligo. inhibition, % at 4.4 µM. actives 0.75% (n = 370,000). AID 687016, 2013; in the data active means inhibition above about 21%;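 further: UHRF1 SRA domain binding a hemimethylated CpG hairpin DNA probe; 0% = median of test compound wells and 100% = reference inhibitor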
# Rin1-Abl PPI inh = inhibitors of Rin1-Abl protein binding, primary screen, biochemical, TR-FRET. inhibition, % at 7.35 µM. actives 0.4% (n = 360,000); in the data active means inhibition above about 5%, passing the limit was not always enough
# LEDGF integ inh = blockers of LEDGF/p75-dependent integrase strand transfer – biochemical, TR-FRET, high throughput, primary screen | HIV-1 integrase (with human LEDGF/p75) | TR-FRET IN-LEDGF/p75 DNA integration, Eu/Cy5 | inhibition, % at 3.7 µM | actives 0.64% (n = 370,000);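 active means inhibition above the screen-wide mean plus 3 SD, cut at about 13% in these data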;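 further: signal is the Cy5 over europium emission ratio at 671 and 618 nm; 0% = plate median of compound wells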
# MBD2 inh = inhibitors of MBD2 binding to methylated DNA, primary screen, biochemical, TR-FRET, DNA-binding domain, human; MBD2 binding to methylated oligonucleotide; inhibition, % at 4.4 µM; actives 0.31% (n = 370,000); AID 686964, 2013; in the data active means inhibition above about 13%
# TDP2 confirm = human TDP2 enzyme inhibitors, retest, confirmation, biochemical, epi absorbance, recombinant enzyme; shares compounds with TDP2 inh; absorbance read-out; inhibition, % at 12.8 µM; actives 22% (n = 1,100); in the data active means inhibition above about 25%;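 further: 0% = vehicle with enzyme and 100% = no enzyme buffer only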
# * marks the source's active call; other numbers are inactive results; · = no result shown.
SMILES,TDP2 inh,UHRF1 binding,Rin1-Abl PPI inh,LEDGF integ inh,MBD2 inh,TDP2 confirm
O=C(OCc1nnc(-c2ccccc2)o1)c1ccc([N+](=O)[O-])s1,32*,7,-3,7,6,37*
COC(=O)CSc1nnc(CNC(=O)c2ccc(S(=O)(=O)N(C)C)cc2)n1C,-10,-3,3,-3,-3,·
CCOC(=O)c1oc2c(C)c(O)ccc2c(=O)c1-c1nncn1-c1ccccc1,5,-3,4,-1,-1,·
O=C(c1nc2ccccn2c1CNCCCn1cccn1)N1CCCC1,28*,24*,-3,2,7,-8
COc1cccc(-n2c(=O)c3ccccc3n3c(=S)[nH]nc23)c1,69*,1,1,-2,-6,3
CC(=O)Nc1ccc(S(=O)(=O)Nc2cccc(-n3cnnn3)c2)cc1,5,-1,-2,1,-1,·
COCCn1c(N)c(C#N)c2nc3ccccc3nc21,30*,5,-2,5,-4,15
Cc1ccc(NC(=S)NNC(=O)CSc2nc3sc4c(c3c(=O)n2-c2ccccc2)CCCC4)cc1,11,-2,·,2,2,·
Cc1cccc(C(=O)NC2C(=O)NNC2c2ccc(Cl)cc2)c1 (configuration not stated),30*,-6,3,6,-8,10
COc1cc(CO)ccc1OCc1ccc(Cl)nc1,-4,-1,-1,-4,-5,·
CC(C)Oc1ccc(S(=O)(=O)N2CCOCC2)cc1NC(=O)Cc1c(F)cccc1Cl,29*,0,2,2,2,0
O=C1C(=C(I)I)c2ccccc2-c2ccccc21,98*,-1,4,-20,-4,88*
O=C1c2ccc(Cl)cc2S(=O)(=O)c2cccc(C(=O)N3CCC(Cc4ccccc4)CC3)c21,15,-2,2,1,-2,·
COc1ccc(NC(=O)c2cccnc2SC)cc1OC,4,1,-1,5,2,·
COc1cccc(C2(O)C(=O)Nc3ccccc32)c1 (configuration not stated),-1,1,3,-1,0,·
CCc1ccc(NC(=O)COc2cccc(-n3cnnn3)c2)cc1,0,0,0,2,1,·
Clc1cccc(Cl)c1CSc1nnc2ccccn12,-9,5,0,-1,-1,·
Cc1ccc(C(=O)NC2CCS(=O)(=O)C2)cc1S(=O)(=O)N1CCOCC1 (configuration not stated),5,-1,3,-3,4,·
N#CC1=C(N)Oc2n[nH]c(-c3cccnc3)c2C1c1cc(F)ccc1F (configuration not stated),52*,-5,2,2,2,-12
Nn1c(SCC(=O)NC2CCCCC2)nnc1-c1n[nH]c2c1CCC2,-16,7,·,3,0,·
O=C1C(NS(=O)(=O)c2ccc(Br)cc2)=C(N2CCCCC2)C(=O)c2ccccc21,-8,-7,1,-5,-8,·
CN1CCN(S(=O)(=O)c2ccc(NC(=O)c3ccccc3F)cc2)CC1,25*,0,-1,-2,-1,4
Cc1cccc(/N=C/c2c(O)ccc3oc4c(c23)CCCC4)n1,·,·,-2,·,·,·
CCOc1ccc(N(CC(=O)Nc2ccc3c(c2)OCCO3)S(=O)(=O)c2c(C)noc2C)cc1,0,-1,-1,8,-2,·
CCOc1ccc(NC(=S)NN2C(C)CCCC2C)cc1 (configuration not stated),5,1,-1,-1,2,·
SMILES,TDP2 inh,UHRF1 binding,Rin1-Abl PPI inh,LEDGF integ inh,MBD2 inh,TDP2 confirm
Cc1cccc(-n2c3nc(=O)[nH]c(=O)c-3cc3cc([N+](=O)[O-])ccc32)c1,54*,-3,1,4,-7,47*
O=S(=O)(c1ccc(S(=O)(=O)N2CCC(O)CC2)cc1)N1CCCC1,25*,6,1,0,7,2
O=C(COC(=O)c1ccc([N+](=O)[O-])s1)Nc1ccccc1,50*,13,1,6,2,22
C=C1CCC[C@]2(C)C[C@H]3OC(=O)C(CNCCN(CC)CC)[C@H]3CC12 (some centres not stated),34*,-1,2,1,-3,-4
COCCN1CCCc2nc(-c3ccc(Br)cc3)ccc21,6,-3,·,0,-4,·
COc1cc(CCC(=O)Nc2nccs2)cc(OC)c1OC,29*,-2,2,0,3,-5
CCc1ccc(S(=O)(=O)N2CCN(Cc3ccco3)CC2)cc1,3,1,5,-6,5,·
Cc1ccc2[nH]c(O)c(N=Nc3nc4ccccc4s3)c2c1,25*,2,-1,-2,-3,-18
Cc1nc(COC(=O)c2ccc(CO)cc2)cs1,-1,-1,1,-1,-1,·
O=C(NC1(O)C(=O)c2ccccc2C1=O)c1ccc(C(F)(F)F)cc1,37*,-2,18*,6,-9,83*
CC1(C)CC(=O)C=C(Nc2ccc(O)c(C(=O)O)c2)C1,25*,-5,1,1,1,0
O=C(N/N=C/c1ccc(-c2ccccc2[N+](=O)[O-])o1)c1cccnc1,36*,-6,-2,5,-5,16
COc1cccc(N2CC(NS(=O)(=O)c3cccnc3)CC2=O)c1 (configuration not stated),29*,0,-5,-1,-4,-5
O=C1NC(=O)/C(=C/c2cccc3ccccc23)S1,1,-3,-1,6,-2,·
Nc1c(C(=O)OCC(=O)NCc2ccccc2)[nH]c(=O)[nH]c1=O,49*,-8,1,-1,0,-3
CCN(CC)S(=O)(=O)c1ccc(N2CCN(S(=O)(=O)c3ccccc3)CC2)nc1,25*,-1,1,3,2,2
Nc1ccc(NC(=S)Nc2ccccc2)cc1,32*,1,1,7,-8,1
